ChEMBL document CHEMBL1122238, “Synthesis of analogues of pepstatin. Effect of structure in subsites P1', P2', and P2 on inhibition of porcine pepsin” (J Med Chem, 1983)
Non-standard residues stand in square brackets, D forms with d. Residues, ends and D or L forms follow the SMILES beside them. *: point of attachment. Sta = CC(C)C[C@H](N)[C@@H](O)CC(=O)O; Isovaleryl = CC(C)CC(=O)*

Columns and labels:
Pepsin A [1] = target: T1, Pepsin A (Sus scrofa, UniProt P00791); test: Tested for time independent inhibition constant against porcine pepsin
Method in brief: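 Pepsin (porcine) cleavage of Phe-Gly-His-Phe(NO2)-Phe-Ala-Phe-OMe (Km 4.0 × 10^-5 M), monitored by spectrophotometer. Reactions started with enzyme, giving linear steady-state initial velocities. Inhibitors were usually in 1% methanol v/v, or 10% if poorly soluble. IC50 came from inhibited versus uninhibited velocity and was converted to Ki by the Cha equation, Ki = (IC50 − Et/2)(1 + S/Km)^-1.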

Pepsin A [2] = target: T1, Pepsin A; test: Tested for time dependent inhibition constant against porcine pepsin
Method in brief: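 Porcine pepsin with synthetic heptapeptide substrate Phe-Gly-His-Phe(NO2)-Phe-Ala-Phe-OMe (Km 4.0 × 10^-5 M), followed spectrophotometrically. Enzyme preincubated with inhibitor for 10 min, and the reaction started by adding substrate. Velocities taken at apparent steady state. Inhibitor solutions generally contained 1% methanol v/v, and 10% for poorly soluble ones. IC50 converted to Ki by the Cha equation, correcting for total enzyme and S/Km.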

T1 sequence (P00791 whole entry): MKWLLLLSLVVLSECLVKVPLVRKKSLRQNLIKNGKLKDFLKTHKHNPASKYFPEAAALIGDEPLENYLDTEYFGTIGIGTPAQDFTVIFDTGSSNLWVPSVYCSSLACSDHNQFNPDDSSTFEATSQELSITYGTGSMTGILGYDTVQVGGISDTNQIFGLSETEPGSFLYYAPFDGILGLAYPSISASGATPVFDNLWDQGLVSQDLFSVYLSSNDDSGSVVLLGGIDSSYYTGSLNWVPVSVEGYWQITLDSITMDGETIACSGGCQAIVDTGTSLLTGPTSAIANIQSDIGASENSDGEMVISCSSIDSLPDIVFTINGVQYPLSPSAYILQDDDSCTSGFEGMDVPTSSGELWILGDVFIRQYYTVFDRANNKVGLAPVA

| SMILES | Ki (Pepsin A [1]) | Ki (Pepsin A [2]) |
| --- | --- | --- |
| COC(=O)C(C)NC(=O)CC(O)C(CC(C)C)NC(=O)C(NC(=O)CC(C)C)C(C)C (stereo unspecified) | 600 nM | – |
| CC(C)CCNC(=O)C(CC(C)C)NC(=O)CC(O)C(CC(C)C)NC(=O)C(NC(=O)CC(C)C)C(C)C (stereo unspecified) | – | 4.6 nM |
| CC(C)CCNC(=O)C(C)NC(=O)CC(O)C(CC(C)C)NC(=O)C(NC(=O)CC(C)C)C(C)C (stereo unspecified) | – | 3 nM |
| COC(=O)CNC(=O)C(C)NC(=O)CC(O)C(CC(C)C)NC(=O)C(NC(=O)CC(C)C)C(C)C (stereo unspecified) | 68 nM | – |
| CC(C)CCNC(=O)C(C)NC(=O)CC(O)C(CC(C)C)NC(=O)CNC(=O)CC(C)C (stereo unspecified) | 100 nM | – |
| CNC(=O)C(C)NC(=O)CC(O)C(CC(C)C)NC(=O)C(NC(=O)CC(C)C)C(C)C (stereo unspecified) | 140 nM | – |
| COC(=O)[C@H](C)NC(=O)C[C@H](O)[C@H](CC(C)C)NC(=O)[C@@H](NC(=O)[C@@H](NC(=O)CC(C)C)C(C)C)C(C)C (Isovaleryl-VV[Sta]A-OMe) | – | 3.5 nM |
| COC(=O)C(CC(C)C)NC(=O)C(C)NC(=O)CC(O)C(CC(C)C)NC(=O)C(NC(=O)CC(C)C)C(C)C (stereo unspecified) | – | 1.1 nM |
| CCOC(=O)CC(O)C(CC(C)C)NC(=O)C(NC(=O)CC(C)C)C(C)C (stereo unspecified) | 800 nM | – |
| CC(C)CCNC(=O)C(C)NC(=O)CC(O)C(CC(C)C)NC(=O)C(CC(C)C)NC(=O)CC(C)C (stereo unspecified) | 13 nM | – |
| COC(=O)C(Cc1ccccc1)NC(=O)C(C)NC(=O)CC(O)C(CC(C)C)NC(=O)C(NC(=O)CC(C)C)C(C)C (stereo unspecified) | – | 1.5 nM |
| CCOC(=O)C[C@H](O)[C@H](CC(C)C)NC(=O)[C@@H](NC(=O)[C@@H](NC(=O)CC(C)C)C(C)C)C(C)C (Isovaleryl-Val-Val-[Sta]-OEt) | 10 nM | – |
| CC(C)CC(=O)NC(C(=O)NC(CC(C)C)C(O)CC(=O)NC(C)C)C(C)C (stereo unspecified) | 300 nM | – |
| CC(C)CC(=O)NC(C(=O)NC(CC(C)C)C(O)CC(=O)NC(C)C(=O)NC(C)C)C(C)C (stereo unspecified) | – | 20 nM |
| CC(C)CCNC(=O)C(C)NC(=O)CC(O)C(CC(C)C)NC(=O)C(C)NC(=O)CC(C)C (stereo unspecified) | – | 30 nM |
| CC(C)CCNC(=O)CNC(=O)CC(O)C(CC(C)C)NC(=O)C(NC(=O)CC(C)C)C(C)C (stereo unspecified) | 56 nM | – |
